# Source: PubChem (The Scripps Research Institute Molecular Screening Center)
# CHRM5 PAM: positive allosteric modulators of human muscarinic M5 receptor; P08912; CHO-K1 hM5, Fluo-8 calcium, ACh EC20 PAM; 0% = ACh EC20, 100% = ACh EC100; activation, % at 3 µM; actives 0.3% (n = 360,000); AID 624038;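 active = activation above the run cutoff, the mean activation of all test compounds plus 3 SD, cut at about 18% in these data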
#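 Assay system: CHO-K1 hM5 cells / Incubation: Fluo-8 loading 80 min at 37 °C plus 30 min room temperature / Technique: Fluo-8 calcium dye fluorescence, kinetic read / Repeats: single replicate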
# M5 ag: agonists of human muscarinic M5 receptor (CHRM5); P08912; CHO-K1 hM5 cells, Fluo-8 calcium fluorescence; 0% DMSO wells, 100% maximal acetylcholine response; activation, % at 3 µM; actives 0.19% (n = 360,000);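 active = activation above the run's mean over test compounds plus 3 SD, cut at about 23% in these data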;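 also: signal is peak over basal fluorescence ratio across the kinetic read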
# CHRM5 antagonist: blocks acetylcholine activation of human M5 receptor; P08912; CHO-hM5 cells, Fluo-8 calcium fluorescence, ACh EC80; inhibition, % at 3 µM; actives 0.59% (n = 360,000); AID 624040;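 active = inhibition above a per-plate cutoff, the mean of that plate's test compounds plus 3 SD, cut at about 27% in these data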;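 also: 0% = acetylcholine EC80 with DMSO and 100% = DMSO without agonist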
# M1 antag: human CHRM1 antagonism | CHO-K1 hM1, Fluo-8 calcium fluorescence, ACh EC80 antagonist | actives 1.3% (n = 360,000) | AID 588852 | inhibition, % at 3 µM | P11229;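 active = percent inhibition above its own plate's cutoff, namely the mean of that plate's compound wells plus 3 SD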;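 also: peak over basal fluorescence ratio during 140 s after agonist addition; 0% = ACh EC80 plus DMSO and 100% = DMSO alone without agonist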
# Target sequence (P11229 whole entry, looked up): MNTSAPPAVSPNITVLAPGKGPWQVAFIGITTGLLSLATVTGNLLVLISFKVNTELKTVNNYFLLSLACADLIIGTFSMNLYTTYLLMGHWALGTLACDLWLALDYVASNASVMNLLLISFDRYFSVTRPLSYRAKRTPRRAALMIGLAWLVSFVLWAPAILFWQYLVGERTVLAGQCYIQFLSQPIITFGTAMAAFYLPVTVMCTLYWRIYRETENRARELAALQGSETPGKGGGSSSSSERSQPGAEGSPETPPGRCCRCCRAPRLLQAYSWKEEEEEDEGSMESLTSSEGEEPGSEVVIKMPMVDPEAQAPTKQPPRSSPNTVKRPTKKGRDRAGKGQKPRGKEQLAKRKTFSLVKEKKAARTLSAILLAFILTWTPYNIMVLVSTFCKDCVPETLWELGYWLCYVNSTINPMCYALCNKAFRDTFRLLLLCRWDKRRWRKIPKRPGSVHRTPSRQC
# CHRM1 agonist: human M1 muscarinic receptor agonism | P11229 | CHO-K1 hM1, Fluo-8 calcium fluorescence, agonist mode; 0% DMSO, 100% acetylcholine EC100 | activation, % at 3 µM | actives 0.33% (n = 360,000);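 active = activation above the run's mean compound activation plus 3 SD, cut at about 16% in these data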;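 also: peak over basal fluorescence ratio within a 140 s kinetic read after compound addition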
# M1 PAM: positive allosteric modulators of human M1 muscarinic receptor; activation, % at 3 µM; CHO-K1 hM1, Fluo-8 calcium fluorescence, ACh EC20; 0% = ACh EC20, 100% = maximal ACh; actives 0.088% (n = 360,000); P11229; in the data active = activation above about 19%, passing the limit was not always enough
# An asterisk follows results filed as active; nt = no result given. This is a sample that favours compounds with a hit; in the whole collection about 2% have one here.
SMILES,CHRM5 PAM,M5 ag,CHRM5 antagonist,M1 antag,CHRM1 agonist,M1 PAM
CN(C)C(=O)CSc1nnc2sc3ccccc3n12,3,-3,0,-19,-5,5
O=c1c2cc(F)ccc2sn1-c1ccccc1,2,24*,12,5,10,1
Cc1ccc(C(=O)Nc2ccc(S(=O)(=O)Nc3ncccn3)cc2)cc1[N+](=O)[O-],3,-2,11,-5,-2,1
Cn1c(CCC(=O)OCC(=O)Nc2ccc(Oc3ccccc3)cc2)nc(=O)c2ccccc21,1,-6,2,37*,-11,-29
c1ccc(CNc2ncnc3scc(-c4cccs4)c23)nc1,-24,-4,28*,30*,1,-14
Oc1ccc(Cl)cc1/C=N/c1nccs1,-1,-2,-4,-10,-4,6
CC1CC(=O)N(CC(=O)Nc2ccc(F)cc2)c2ccccc2S1(=O)=O (stereo not given),4,-1,-8,-3,0,3
COc1cc(NC(=O)CSc2nnc3ccccn23)cc(OC)c1OC,2,0,-1,-7,-2,4
COc1ccccc1NC(=O)CSc1nnc2ccccn12,2,0,5,-12,6,25*
COc1ccc(NC(=O)C2CCCN(S(C)(=O)=O)C2)c(OC)c1 (stereo not given),19*,9,-11,-15,1,19
CC(=O)c1sc(Nc2ccc(Oc3ccccc3)cc2)nc1C,-20,-5,19,11,-6,-17
N=c1c2c(ncn1CCN1CCOCC1)Oc1cc(O)ccc1C2c1ccccc1 (stereo not given),-19,5,13,30*,1,-10
COc1ccc(NC(=O)Cn2nnc(-c3ccccc3)c2COc2ccc3ccccc3c2)cn1,-4,0,7,-5,-2,2
CCOC(=O)C1(CCc2ccccc2)CCN(Cc2ccc(C(=O)OC)cc2)CC1,-10,-5,1,-2,-4,-4
CN(C)C(C)(C)/C=C/C(O)(c1ccccc1)c1ccccc1,-30,-20,63*,100*,-8,-26
Cc1nnc(NC(=O)C2c3ccccc3Oc3ccccc32)s1,4,-3,-2,15,-5,-11
Cn1cccc1CN1CCC[C@]2(N[C@H](c3ccc(C(F)(F)F)cc3)[C@@H]3C(=O)N(Cc4ccccc4)C(=O)[C@@H]32)C1=O,4,0,-2,-1,-7,-5
CCCN(Cc1cc2ccccc2[nH]c1=O)C(=O)c1cccc([N+](=O)[O-])c1,6,1,-3,-22,0,18
Cc1cc(=O)n2nc(N3CCCC3C(=O)NCCCN3CCCCC3)sc2n1 (stereo not given),19*,0,13,13,-5,-3
C#Cc1ccc([C@@H]2C=C(C(=O)Nc3ccccc3)O[C@H](OCC)[C@H]2CCCO)cc1,-1,0,4,0,-3,0
CCCCCCN1C=CC(=C/C=C(\C#N)C(=O)OCC)C=C1,-22,51*,34*,60*,150*,-38
CCCCCc1nc2c(=O)[nH]c3ccccc3c2o1,-8,-8,8,11,-2,1
Cc1cc(S(=O)(=O)NCC(C)C)ccc1OCC(=O)NCc1ccccn1,-4,-1,6,3,-5,2
CCn1c2c(c(=N)c3c1CCC3)CCC2,-11,-4,32*,-2,-10,3
COc1ccc(OCCNC(=O)C(c2ccccc2)c2ccccc2)cc1,-7,-5,-3,-2,-4,5
SMILES,CHRM5 PAM,M5 ag,CHRM5 antagonist,M1 antag,CHRM1 agonist,M1 PAM
COc1ccc(-c2cc(CNc3nc4cc(-c5ccccc5C)sc4c(=O)n3C)on2)cc1,-1,2,2,0,-1,0
O=[N+]([O-])c1cccc(OCCN2CCC(Cc3ccccc3)CC2)c1,-4,-20,6,91*,-7,-26
O=C(NCc1ccccc1Cl)c1ccc2nc([C@H]3C[C@H](O)[C@@H](CO)O3)[nH]c2c1,6,1,-11,-12,1,12
CCOc1cccc(-c2c(C(=O)N/N=C(\C)c3cccs3)nnn2-c2nonc2N)c1,2,12,1,0,31*,4
COc1ccc(-n2c(-c3cccc(OC)c3)nc(=S)c3c2CCCC3)cc1,-19,-5,12,60*,-15,-35
C=CCN(CC=C)C(=O)CN1C(=O)NC(c2ccccc2)(c2ccccc2)C1=O,2,1,-7,-18,2,6
CN(C1CCCCC1)S(=O)(=O)c1ccc(S(=O)(=O)N2CCCC2)cc1,-10,0,13,32*,-3,-24
CC(=O)c1c(C)[nH]c(C(=O)OCC(=O)Nc2cc(Cl)ccc2[N+](=O)[O-])c1C,-18,5,18,25*,9,-20
CN(C)c1ccc(C=Cc2nccc3ccccc23)cc1,-19,29*,29*,41*,27*,-36
CCC(C)NC(=O)C1c2ccccc2C(=O)N1Cc1ccccc1OC (stereo not given),30*,3,-12,-5,-2,1
COc1ccc(C(=O)OCCc2sc[n+](CC(=O)c3ccccc3)c2C)cc1,-17,-7,22,69*,-11,-32
Cc1cc(C)cc(Cn2c3ccc(NC(=O)NCCc4cccs4)cc3c(=O)n2C)c1,-10,3,11,13,3,-16
CCCN1C=CC(=CC=C(C#N)C#N)C=C1,-15,31*,23,11,10,-1
COc1ccc(OCC(=O)OC2CCN(C)CC2)cc1,1,-4,-1,-2,-3,6
COC(=O)c1ccc(CN2CCC(CO)(Cc3ccccc3Cl)CC2)cc1,-3,-11,0,52*,19*,-5
O=Cc1cc(Cl)ccc1OCCN1CCC(Cc2ccccc2)CC1,-12,-20,7,55*,-7,-25
OC1CCN(Cc2ccc(OCc3ccccc3)cc2)CC1,3,-5,-1,16,-11,-15
O=C(Nc1cccc(Oc2ccccc2)c1)c1ccc(-n2cncn2)c2ccoc12,1,3,-3,-17,-1,2
